Results taken from ChEMBL document CHEMBL1250525, “Structure-activity relationships in 1,4-benzodioxan-related compounds. 10. Novel α1-adrenoreceptor antagonists related to openphendioxan: synthesis, biological evaluation, and α1d computational study” (Bioorg Med Chem, 2010).

Tests used:
[1] = target: T1, Alpha-1A adrenergic receptor (Homo sapiens, UniProt P35348); assay: Displacement of [3H]prazosin from human adrenergic alpha1A expressed in CHO cells; assay type: cell-based
T1 sequence (P35348 whole entry): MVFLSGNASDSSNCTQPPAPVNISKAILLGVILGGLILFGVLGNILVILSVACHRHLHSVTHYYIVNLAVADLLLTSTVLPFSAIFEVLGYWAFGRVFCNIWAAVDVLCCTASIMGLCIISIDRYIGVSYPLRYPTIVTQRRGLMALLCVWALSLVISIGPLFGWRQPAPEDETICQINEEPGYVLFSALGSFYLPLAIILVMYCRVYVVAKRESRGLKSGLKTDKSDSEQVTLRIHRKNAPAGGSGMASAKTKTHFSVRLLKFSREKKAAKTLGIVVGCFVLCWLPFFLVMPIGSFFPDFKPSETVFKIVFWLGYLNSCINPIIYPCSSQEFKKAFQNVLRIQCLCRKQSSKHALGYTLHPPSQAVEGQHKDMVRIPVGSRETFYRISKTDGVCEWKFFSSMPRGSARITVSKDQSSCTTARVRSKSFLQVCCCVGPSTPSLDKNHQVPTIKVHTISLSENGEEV
Procedure, shortened: (§1)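 Membranes (30 µg protein) from CHO cells stably expressing each cloned human α1 subtype, labelled with [3H]prazosin. Nonspecific binding with 10 µM phentolamine. Stopped with ice-cold Tris–HCl and filtration on 0.2% polyethyleneimine-treated glass-fibre filters. Ki from IC50 by Cheng–Prusoff, nonlinear fitting. Mean ± SE of 2–3 experiments in triplicate.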

[2] = target: T2, Alpha-1B adrenergic receptor (Homo sapiens, UniProt P35368); assay: Displacement of [3H]prazosin from human adrenergic Alpha-1B expressed in CHO cells; assay type: cell-based; procedure, shortened: as §1
T2 sequence (P35368 whole entry): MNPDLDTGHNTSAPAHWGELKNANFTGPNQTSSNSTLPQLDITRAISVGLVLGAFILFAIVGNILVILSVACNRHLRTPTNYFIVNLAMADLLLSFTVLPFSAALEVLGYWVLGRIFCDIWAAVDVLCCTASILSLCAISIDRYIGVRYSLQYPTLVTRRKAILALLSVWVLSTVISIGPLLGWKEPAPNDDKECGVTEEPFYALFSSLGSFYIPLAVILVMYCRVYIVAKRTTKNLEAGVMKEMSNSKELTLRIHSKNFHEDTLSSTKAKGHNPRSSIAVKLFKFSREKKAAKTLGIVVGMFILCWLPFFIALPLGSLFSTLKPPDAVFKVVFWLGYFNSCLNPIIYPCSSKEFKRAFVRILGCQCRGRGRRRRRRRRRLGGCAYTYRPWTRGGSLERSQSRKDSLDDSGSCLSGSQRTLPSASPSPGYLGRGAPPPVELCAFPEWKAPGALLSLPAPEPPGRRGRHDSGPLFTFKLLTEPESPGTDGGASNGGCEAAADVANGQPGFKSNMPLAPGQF

[3] = target: T3, Alpha-1D adrenergic receptor (Homo sapiens, UniProt P25100); assay: Displacement of [3H]prazosin from human adrenergic Alpha-1D expressed in CHO cells; assay type: cell-based; procedure, shortened: as §1
T3 sequence (P25100 whole entry): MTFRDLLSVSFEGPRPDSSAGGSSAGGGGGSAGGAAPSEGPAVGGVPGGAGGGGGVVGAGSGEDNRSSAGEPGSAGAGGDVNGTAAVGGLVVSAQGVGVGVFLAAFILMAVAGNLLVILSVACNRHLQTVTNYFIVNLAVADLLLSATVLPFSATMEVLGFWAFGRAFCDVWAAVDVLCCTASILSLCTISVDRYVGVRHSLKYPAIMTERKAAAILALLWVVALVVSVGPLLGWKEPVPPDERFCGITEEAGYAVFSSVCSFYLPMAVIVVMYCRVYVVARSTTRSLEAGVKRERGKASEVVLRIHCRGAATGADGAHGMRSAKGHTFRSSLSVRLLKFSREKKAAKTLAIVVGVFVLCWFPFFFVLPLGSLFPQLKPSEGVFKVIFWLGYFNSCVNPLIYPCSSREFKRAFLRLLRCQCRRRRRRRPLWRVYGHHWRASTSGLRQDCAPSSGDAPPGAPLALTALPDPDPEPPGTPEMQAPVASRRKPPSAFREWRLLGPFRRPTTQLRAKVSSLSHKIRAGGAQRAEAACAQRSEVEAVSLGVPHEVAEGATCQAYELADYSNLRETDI

[4] = target: T4, 5-hydroxytryptamine receptor 1A (Homo sapiens, UniProt P08908); assay: Displacement of [3H]8-OH-DPAT from human adrenergic 5HT1A expressed in human HeLa cells; assay type: cell-based
T4 sequence (P08908 whole entry): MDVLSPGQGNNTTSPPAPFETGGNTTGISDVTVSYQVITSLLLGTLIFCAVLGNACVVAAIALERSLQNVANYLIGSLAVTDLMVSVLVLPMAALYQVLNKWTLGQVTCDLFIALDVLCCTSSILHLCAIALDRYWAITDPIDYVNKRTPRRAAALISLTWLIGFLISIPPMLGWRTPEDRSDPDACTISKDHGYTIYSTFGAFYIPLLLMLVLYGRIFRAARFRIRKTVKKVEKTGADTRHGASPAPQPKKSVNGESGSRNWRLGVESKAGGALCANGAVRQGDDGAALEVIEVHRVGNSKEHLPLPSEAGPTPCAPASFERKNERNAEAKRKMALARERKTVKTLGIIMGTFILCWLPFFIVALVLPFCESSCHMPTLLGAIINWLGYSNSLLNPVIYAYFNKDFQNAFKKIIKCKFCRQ
Procedure, shortened: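 HeLa cells stably carrying human 5-HT1A clone G-21, grown in DMEM with 10% FCS. Membranes in 50 mM Tris–HCl pH 7.4, 2.5 mM MgCl2, 10 µM pargyline, with 0.7–1.4 nM [3H]8-OH-DPAT for 30 min at 30 °C. Nonspecific binding with 10 µM 5-HT. Filtration stop. Ki by Cheng–Prusoff. Mean ± SE of 2–3 experiments in triplicate.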

[5] = target: T5, Alpha-1A adrenergic receptor (Rattus norvegicus) (UniProt P43140); assay: Antagonist activity at adrenergic alpha1A receptor in Wistar rat vas deference assessed as inhibition of (-)-noradrenaline-indcuced contraction; assay type: functional
T5 sequence (whole entry): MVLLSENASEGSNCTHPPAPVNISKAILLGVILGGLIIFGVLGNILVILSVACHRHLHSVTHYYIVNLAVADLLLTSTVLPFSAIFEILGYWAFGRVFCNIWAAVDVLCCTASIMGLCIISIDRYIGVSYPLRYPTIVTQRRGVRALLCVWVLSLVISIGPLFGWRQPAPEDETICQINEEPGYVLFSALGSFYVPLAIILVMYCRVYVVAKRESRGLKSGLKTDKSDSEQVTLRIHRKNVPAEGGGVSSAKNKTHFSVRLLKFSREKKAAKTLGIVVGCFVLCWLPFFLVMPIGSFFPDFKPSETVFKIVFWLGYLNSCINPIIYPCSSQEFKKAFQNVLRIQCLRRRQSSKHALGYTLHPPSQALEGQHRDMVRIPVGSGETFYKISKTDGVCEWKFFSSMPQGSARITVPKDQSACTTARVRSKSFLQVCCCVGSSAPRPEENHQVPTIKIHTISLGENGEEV
Procedure, shortened: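 Tissue in Tyrode with 0.1 µM cocaine, equilibrated 60 min with washes every 15 min, primed twice with 10 µM noradrenaline. A noradrenaline curve gave the basal response. Antagonist 30 min, then 30 min washing, then a new agonist curve.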

[6] = target: T6, Alpha-1B adrenergic receptor (Rattus norvegicus) (UniProt P15823); assay: Antagonist activity at adrenergic Alpha-1B receptor in Wistar rat spleen assessed as inhibition of […]-indcuced contraction; assay type: functional, tissue-based
T6 sequence (whole entry): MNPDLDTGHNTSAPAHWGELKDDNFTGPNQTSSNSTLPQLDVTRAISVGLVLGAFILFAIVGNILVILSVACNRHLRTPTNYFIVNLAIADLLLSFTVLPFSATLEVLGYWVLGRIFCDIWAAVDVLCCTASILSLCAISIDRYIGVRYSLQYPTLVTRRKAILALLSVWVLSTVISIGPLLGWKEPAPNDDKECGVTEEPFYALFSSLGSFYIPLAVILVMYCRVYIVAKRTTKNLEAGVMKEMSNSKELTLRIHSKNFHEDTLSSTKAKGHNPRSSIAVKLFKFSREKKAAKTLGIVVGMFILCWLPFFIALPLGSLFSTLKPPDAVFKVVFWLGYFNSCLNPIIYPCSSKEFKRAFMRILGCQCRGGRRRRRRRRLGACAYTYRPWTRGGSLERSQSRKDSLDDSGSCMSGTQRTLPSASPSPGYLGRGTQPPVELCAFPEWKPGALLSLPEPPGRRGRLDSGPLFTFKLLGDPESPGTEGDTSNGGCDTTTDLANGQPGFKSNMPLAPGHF

[7] = target: T7, Alpha-1D adrenergic receptor (Rattus norvegicus) (UniProt P23944); assay: Antagonist activity at adrenergic Alpha-1D receptor in Wistar rat thoracic aorta assessed as inhibition of (-)-noradrenaline-indcuced contraction; assay type: functional, tissue-based
T7 sequence (whole entry): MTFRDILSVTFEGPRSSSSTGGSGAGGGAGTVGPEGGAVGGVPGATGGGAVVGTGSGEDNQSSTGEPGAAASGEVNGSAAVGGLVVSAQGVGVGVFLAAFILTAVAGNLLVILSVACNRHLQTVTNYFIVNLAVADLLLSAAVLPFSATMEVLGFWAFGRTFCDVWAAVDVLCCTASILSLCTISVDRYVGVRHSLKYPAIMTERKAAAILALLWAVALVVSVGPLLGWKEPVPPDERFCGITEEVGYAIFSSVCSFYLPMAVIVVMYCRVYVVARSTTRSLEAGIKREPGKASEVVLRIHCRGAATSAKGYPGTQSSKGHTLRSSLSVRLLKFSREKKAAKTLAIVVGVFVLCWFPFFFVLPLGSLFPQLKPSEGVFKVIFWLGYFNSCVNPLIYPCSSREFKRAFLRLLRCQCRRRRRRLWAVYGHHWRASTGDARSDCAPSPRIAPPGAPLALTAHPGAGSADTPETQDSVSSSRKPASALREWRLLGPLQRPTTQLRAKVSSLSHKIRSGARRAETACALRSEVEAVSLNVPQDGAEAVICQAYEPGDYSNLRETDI

Row | Structure (SMILES) | Ki [1] | Ki [2] | Ki [3] | Ki [4] | pKb [5] | pKb [6] | pKb [7]
1 | COc1cccc(OC)c1CCCNCCOc1ccccc1OCc1ccccc1 | 9.77 nM | 6.92 nM | 1.2 nM | 2.51 nM | 7.8 | 7.34 | 8.12
2 | COc1ccccc1OCCNCCOc1ccccc1OCc1ccccc1 | 3.16 nM | 20 nM | 3.98 nM | 2.51 nM | 7.95 | 7.89 | 8.08
3 | COc1cccc(C)c1OCCNCCOc1ccccc1OCc1ccccc1 | 2.51 nM | 5.01 nM | 0.912 nM | 3.98 nM | 8.35 | 7.91 | 8.36
4 | COc1cccc(OC)c1OCCNCC1COc2ccccc2O1 (configuration not stated) |  |  |  |  | 9.51 | 8.16 | 8.8
5 | COc1cccc(Cl)c1OCCNCCOc1ccccc1OCc1ccccc1 | 2.51 nM | 7.94 nM | 0.741 nM | 31.6 nM | 8.16 | 7.84 | 8.74
6 | CCOc1ccccc1OCCNCCOc1ccccc1OCc1ccccc1 | 2 nM | 12.6 nM | 3.72 nM | 5.01 nM | 8.03 | 7.94 | 8.35
7 | COc1cccc(OC)c1SCCNCCOc1ccccc1OCc1ccccc1 | 3.16 nM | 0.501 nM | 0.178 nM | 15.8 nM | 8.74 | 8.57 | 9.47
8 | Oc1cccc(O)c1OCCNCCOc1ccccc1OCc1ccccc1 | 5.01 nM | 100 nM | 15.1 nM | 12.6 nM | 7.44 | 7.02 | 7.44
9 | Cc1cccc(C)c1OCCNCCOc1ccccc1OCc1ccccc1 | 7.94 nM | 100 nM | 14.1 nM | 15.8 nM | 7.33 | 7.78 | 7.59
10 | CCOc1cccc(OCC)c1OCCNCCOc1ccccc1OCc1ccccc1 | 3.16 nM | 0.794 nM | 0.389 nM | 31.6 nM | 7.92 | 8.57 | 8.03
11 | c1ccc(COc2ccccc2OCCNCCOc2ccccc2)cc1 | 10 nM | 100 nM | 17.8 nM | 7.94 nM | 7.65 | 7.74 | 7.32
12 | Clc1cccc(Cl)c1OCCNCCOc1ccccc1OCc1ccccc1 | 6.31 nM | 79.4 nM | 7.08 nM | 31.6 nM | 6.57 | 7.75 | 8.02
13 | COc1cccc([N+](=O)[O-])c1OCCNCCOc1ccccc1OCc1ccccc1 | 1.12 nM | 5.01 nM | 0.513 nM | 15.8 nM | 8.41 | 8.19 | 8.92
14 | COc1cccc(OC)c1OCCNCCOc1ccccc1OCc1ccccc1 |  |  |  |  | 8.39 | 8.3 | 9.37
15 | COc1cccc(OC)c1[S+]([O-])CCNCCOc1ccccc1OCc1ccccc1 (configuration not stated) | 20 nM | 15.8 nM | 2.75 nM | 3.16 nM | 7.95 | 7.65 | 7.49
